Compound activity (PubChem)
Hits are enriched below; roughly 2.6% of the tested compounds scored in any of these assays.
SIAE primary = blocks human sialic acid acetylesterase. Q9HAT2. SIAE FP-Rh probe binding, fluorescence polarization. inhibition, % at 9.66 µM. 0.69% of 370,000 active. AID 1053197;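 active = inhibition above a cutoff: mean of compounds within the control limits plus 3 SD of those, cut at about 17% in these data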;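 also: 0% = plate median of compound wells and 100% = probe without SIAE protein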
Target sequence (Q9HAT2 whole entry, looked up): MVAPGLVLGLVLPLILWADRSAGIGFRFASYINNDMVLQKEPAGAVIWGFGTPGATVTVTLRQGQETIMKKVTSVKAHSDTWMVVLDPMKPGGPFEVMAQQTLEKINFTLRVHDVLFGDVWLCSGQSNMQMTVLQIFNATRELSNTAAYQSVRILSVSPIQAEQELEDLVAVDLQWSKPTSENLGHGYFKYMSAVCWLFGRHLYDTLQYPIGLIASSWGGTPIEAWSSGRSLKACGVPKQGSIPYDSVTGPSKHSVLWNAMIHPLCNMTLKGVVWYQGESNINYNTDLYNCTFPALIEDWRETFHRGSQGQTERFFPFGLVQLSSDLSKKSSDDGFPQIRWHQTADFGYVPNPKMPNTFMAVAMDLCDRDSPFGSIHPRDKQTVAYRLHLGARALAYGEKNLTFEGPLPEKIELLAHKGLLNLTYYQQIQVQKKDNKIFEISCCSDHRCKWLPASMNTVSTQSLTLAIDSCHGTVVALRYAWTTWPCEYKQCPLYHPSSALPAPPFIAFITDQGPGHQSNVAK
PRMT1 FP inh = inhibitors of human PRMT1. 1.3% of 370,000 active. recombinant PRMT1, activity-based probe fluorescence polarization. inhibition, % at 2.79 µM. AID 652257. Q99873;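 active = inhibition above about 21% made by adding two undisclosed values, limit read from the data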
ABHD4 inh = inhibits mouse alpha/beta hydrolase domain 4. purified mABHD4, FP-Rh probe fluorescence polarization. inhibition, % at 8.92 µM. 0.54% of 370,000 active. AID 720543;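 active = inhibition exceeding the mean over every tested compound plus 3 SD, cut at about 30% in these data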;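 also: 0% = plate median of compound wells and 100% = S159A mutant with DMSO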
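Test system: mouse ABHD4 enzyme, wild type. Reagent: FP-Rh fluorescent activity-based probe, added after compound pre-incubation. Timing: pre-incubation 45 min, probe exposure 60 min, at 25 °C. Technique: FP readout, ex 525 nm / em 598 nm. Benchmarks: high control S159A mutant with DMSO, low control median of compound wells.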
TCR CD3 inh = blocks the human TCR-CD3 interaction. TAMRA-labeled TCR probe fluorescence, biochemical. 0.37% of 360,000 active. inhibition, % at 9.4 µM. AID 651800; in the data active = inhibition above about 19%;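 also: recombinant mutant TCR 2C K166C tagged with TAMRA read by polarization; 0% = receptor in buffer alone and 100% = receptor with positive control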
HTRA1 inh = blocks human HTRA1 serine peptidase. AID 504803. recombinant HTRA1, FP-rhodamine activity-based probe, fluorescence polarization. 0.5% of 340,000 active. inhibition, % at 5.96 µM; in the data active = inhibition above about 36%;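 also: 0% = enzyme with DMSO and 100% = wells lacking enzyme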
SIAE confirm = human SIAE inhibition, confirmation; shares compounds with SIAE primary; SIAE FP-Rh activity-based probe, fluorescence polarization; inhibition, % at 9.66 µM; 13% of 2,300 active;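 active = mean inhibition of the replicates above the hit cutoff set in the primary screen, cut at about 17% in these data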;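 also: 0% = SIAE with DMSO and probe and 100% = probe without SIAE; inhibitors lower polarization as more probe stays unbound to SIAE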
* = called active by the depositor; · = no result shown.

SMILES	SIAE primary	PRMT1 FP inh	ABHD4 inh	TCR CD3 inh	HTRA1 inh	SIAE confirm
COc1ccccc1CCC(=O)OCC(=O)NC1CC1	-49	3	-4	-5	-4	·
COc1ccc(OC)c(-c2csc(NC(=O)Cc3ccc(F)cc3)n2)c1	-7	-1	-16	3	-47	·
Cc1ccc(-c2nnc(Nc3ccc(C(=O)N(C)C)cc3)c3ccccc23)cc1S(=O)(=O)NCC1CCCO1 (stereo unspecified)	21*	1	-6	0	-10	-5
CCCCNC(=S)NCc1ccc2c(c1)cc(C)n2C	3	-4	13	3	13	·
CCN1C[C@@H]2[C@@H]3C(=O)N(Cc4ccccc4)C(=O)[C@@H]3[C@](C)(C1=O)N2C(=O)c1ccc(C(F)(F)F)cc1	-6	0	5	6	-1	·
COc1ccc(C(=O)OCCN2CCN(C3CN(Cc4cn(Cc5ccccc5Cl)nn4)S(=O)(=O)C3)CC2)cc1OC (stereo unspecified)	1	1	3	·	·	·
Cc1cc(Nc2cccc(Br)c2)cc(=O)n1-c1cccc(Br)c1	-6	0	-8	-7	·	·
C(=C\c1ccccc1)/CSc1nnc(-c2cccnc2)o1	21*	3	-18	-2	0	1
COc1ccc(/C=N/n2c(-c3ccccc3)n[nH]c2=S)cc1	22*	2	5	4	4	0
CCCc1cc(=O)[nH]c(SCC(=O)Nc2sccc2C#N)n1	17*	2	13	-7	-3	3
Cc1ccc(C(=O)COC(=O)c2cnccn2)cc1	3	-1	5	7	9	·
O=C(COc1ccccc1)Nc1nc2ccccc2[nH]1	7	-1	-4	3	0	·
O=C(N/N=C\c1cc(Br)ccc1O)c1ccc(S(=O)(=O)N2CCCCC2)cc1	32*	0	7	15	26	39*
COc1cccc(NC(=O)C2(C)CCN2C(=O)Cc2cccc3ccccc23)c1 (stereo unspecified)	-8	-1	-8	8	·	·
O=C1CCCN1c1ccc(S(=O)(=O)N2CCCCC2)cc1	17*	-1	0	-9	-6	-1
COCCCNC(=O)c1cc(Sc2ccc(F)cc2)nc2ccccc12	18*	-1	-6	-3	5	1
Cc1ccc(OCC(=O)Nc2ccc3c4c(cccc24)CC3)c(C)c1	-2	-4	-2	6	-3	·
COC(=O)CC1=NN(c2ccc(OC)cc2)C(=O)/C1=C\c1ccc(Cl)cc1	17*	1	8	-4	2	-1
Cc1ccc(SC[C@H](C)CN2CC[C@H](C)CCC2=O)cc1	-1	2	4	-13	-9	·
COC(=O)C1=C(NC(=O)COc2ccc(Cl)cc2Cl)CCS1	20*	3	-5	1	-1	-2
Cc1ccc(NS(=O)(=O)c2cccc(C(=O)NNC(=O)NC3CCCCC3)c2)c(C)c1	18*	-5	-12	3	-3	0
COC(=O)c1ccc(Oc2nc3c(c(=O)n(C)c(=O)n3C)n2CCC(C)C)cc1	28*	-1	-3	2	5	-3
CC(C)CC(N)c1csc(Nc2ccc(C(=O)NCCCO)cn2)n1 (stereo unspecified)	-1	-2	6	-8	·	·
CC(Sc1ncnc2ccccc12)C(=O)Nc1ccc2c(c1)OCCO2 (stereo unspecified)	24*	-2	-11	-1	0	-1
CC(C)c1ccc(NC2CCCN(C(=O)CN3C(=O)CSC3=O)C2)cc1 (stereo unspecified)	17*	-1	-3	-4	0	-1
O=C(CCNS(=O)(=O)c1ccccc1C(F)(F)F)NCCCc1ccccc1	1	-3	-2	-6	2	·
COCCNC(=S)N(C)[C@H]1C[C@H]2c3[nH]c4c(-c5ccc6c(c5)OCO6)cccc4c3CCN2C(=O)[C@H]1[C@H](C)O	-2	2	-7	6	·	·
CC(=O)c1ccc(N2Cc3ccccc3/C2=N\C(=O)Nc2ccccc2)cc1	26*	1	6	5	-4	2
Clc1ccc(N2CCCCCC2)nn1	18*	-1	-6	-2	0	-7
CC1(C)CC(=O)C2=C(C1)NC1=C(C(=O)c3ccccc31)C2c1cccnc1 (stereo unspecified)	-3	-3	16	-3	10	·
